# From ChEMBL document CHEMBL3861996, “Arylsulfonamide derivatives of (aryloxy)ethyl pyrrolidines and piperidines as α1-adrenergic receptor antagonist with uro-selective activity” (Bioorg Med Chem, 2016)
# Experiments:
# [1] = target: T1, Adrenergic receptor alpha-2 (Rattus norvegicus, UniProt P22086+P19328+P22909); experiment: Displacement of [3H]-Clonidine from alpha2 adrenergic receptor in rat brain cerebral cortex membranes by liquid scintillation counting analysis; type: cell membranes, Membrane
# T1 sequence (P22086 whole entry): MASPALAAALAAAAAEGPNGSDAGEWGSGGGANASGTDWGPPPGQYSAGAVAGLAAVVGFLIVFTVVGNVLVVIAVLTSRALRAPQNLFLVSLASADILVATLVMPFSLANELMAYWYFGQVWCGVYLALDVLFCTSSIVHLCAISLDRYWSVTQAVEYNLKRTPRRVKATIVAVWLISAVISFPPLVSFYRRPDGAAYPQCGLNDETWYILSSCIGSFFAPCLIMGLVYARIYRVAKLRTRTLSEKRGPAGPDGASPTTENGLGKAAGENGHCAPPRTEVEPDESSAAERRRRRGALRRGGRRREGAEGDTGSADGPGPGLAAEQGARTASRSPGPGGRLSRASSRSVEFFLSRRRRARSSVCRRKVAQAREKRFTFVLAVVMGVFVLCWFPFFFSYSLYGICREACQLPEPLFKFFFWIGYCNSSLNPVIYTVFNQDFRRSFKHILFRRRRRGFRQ
# T1 sequence (P19328 whole entry): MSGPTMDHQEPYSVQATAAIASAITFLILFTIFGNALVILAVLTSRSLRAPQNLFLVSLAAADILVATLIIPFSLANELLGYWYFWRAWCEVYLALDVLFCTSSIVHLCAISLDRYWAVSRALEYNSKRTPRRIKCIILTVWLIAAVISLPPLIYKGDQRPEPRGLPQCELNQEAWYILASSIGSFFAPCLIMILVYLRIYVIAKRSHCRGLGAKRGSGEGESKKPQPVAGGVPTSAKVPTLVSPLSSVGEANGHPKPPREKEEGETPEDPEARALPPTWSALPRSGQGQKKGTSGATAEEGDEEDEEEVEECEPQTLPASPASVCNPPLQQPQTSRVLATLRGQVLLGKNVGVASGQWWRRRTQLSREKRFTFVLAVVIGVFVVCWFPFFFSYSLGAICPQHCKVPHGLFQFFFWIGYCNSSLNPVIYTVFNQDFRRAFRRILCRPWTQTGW
# T1 sequence (P22909 whole entry): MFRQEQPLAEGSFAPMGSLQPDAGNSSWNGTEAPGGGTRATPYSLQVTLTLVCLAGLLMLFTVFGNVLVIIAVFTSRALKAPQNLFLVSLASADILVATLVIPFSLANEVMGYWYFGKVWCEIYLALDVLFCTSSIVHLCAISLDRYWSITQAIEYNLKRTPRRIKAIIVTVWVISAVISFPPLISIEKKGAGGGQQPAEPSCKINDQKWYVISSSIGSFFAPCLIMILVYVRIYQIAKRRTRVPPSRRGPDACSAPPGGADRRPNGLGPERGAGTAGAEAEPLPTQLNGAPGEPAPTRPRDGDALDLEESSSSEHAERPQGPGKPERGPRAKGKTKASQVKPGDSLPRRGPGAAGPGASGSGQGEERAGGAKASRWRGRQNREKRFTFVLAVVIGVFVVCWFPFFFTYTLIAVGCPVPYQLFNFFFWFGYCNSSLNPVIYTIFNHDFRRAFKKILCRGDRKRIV
# Outline: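 Rat cerebral cortex homogenized in ice-cold 50 mM Tris–HCl (pH 7.6), spun at 20,000 g for 20 min (0–4 °C), resuspended and spun again. Membranes incubated with 0.2 nM [3H]-prazosin (α1) or 2 nM [3H]-clonidine (α2) and seven to eight compound concentrations (10^-11 to 10^-4 M). Non-specific binding defined with 10 µM phentolamine (prazosin) or 10 µM clonidine (clonidine). Ended by GF/C filtration, counted by liquid scintillation. Run in duplicate; Ki from two independent experiments.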
# [2] = target: T2, Alpha-1A adrenergic receptor (Homo sapiens, UniProt P35348); experiment: Intrinsic activity at alpha1A adrenergic receptor (unknown origin) assessed as inhibition of agonist induced effect preincubated for 30 mins followed by agonist addition measured after 5 hrs in presence of CCF4-AM by cell based beta lactamase reporter gene assay
# T2 sequence (P35348 whole entry): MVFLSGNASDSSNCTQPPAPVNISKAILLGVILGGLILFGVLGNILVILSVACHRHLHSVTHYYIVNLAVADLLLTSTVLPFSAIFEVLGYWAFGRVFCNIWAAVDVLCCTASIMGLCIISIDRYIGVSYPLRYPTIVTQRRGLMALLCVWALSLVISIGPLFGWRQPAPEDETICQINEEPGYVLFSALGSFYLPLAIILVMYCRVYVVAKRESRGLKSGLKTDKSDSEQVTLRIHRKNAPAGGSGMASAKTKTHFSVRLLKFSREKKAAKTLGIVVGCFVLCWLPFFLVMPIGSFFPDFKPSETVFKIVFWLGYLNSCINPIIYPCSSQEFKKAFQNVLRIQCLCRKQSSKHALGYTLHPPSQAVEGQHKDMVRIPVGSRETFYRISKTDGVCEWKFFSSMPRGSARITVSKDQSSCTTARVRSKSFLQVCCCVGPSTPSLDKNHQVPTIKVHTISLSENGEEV
# Outline: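 Antagonist mode: 8 compound concentrations (10^-4–10^-11 M), then after 30 min standard agonist at EC80. Incubated 5 h at 37 °C/5% CO2, then loaded with CCF4-AM FRET substrate for 2 h at room temperature. Fluorescence read-out. Mean EC50 from three experiments.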
# [3] = Selectivity ratio of EC50 for human alpha1B adrenergic receptor expressed in CHOK1 cells co-expressing aequorin assessed as inhibition of agonist induced calcium mobilization to EC50 for alpha1A adrenergic receptor (unknown origin) assessed as inhibition of agonist induced effect; type: cell-based; details: cho-k1
# [4] = target: 5-hydroxytryptamine receptor 7 (Homo sapiens) (UniProt P34969); experiment: Displacement of [3H]-LSD from human 5-HT7 receptor expressed in CHO-K1 cell membranes at 1 uM after 2 hr by micro beta2 scintillation counting analysis
# Sequence of 5-hydroxytryptamine receptor 7 (Homo sapiens) (P34969 whole entry): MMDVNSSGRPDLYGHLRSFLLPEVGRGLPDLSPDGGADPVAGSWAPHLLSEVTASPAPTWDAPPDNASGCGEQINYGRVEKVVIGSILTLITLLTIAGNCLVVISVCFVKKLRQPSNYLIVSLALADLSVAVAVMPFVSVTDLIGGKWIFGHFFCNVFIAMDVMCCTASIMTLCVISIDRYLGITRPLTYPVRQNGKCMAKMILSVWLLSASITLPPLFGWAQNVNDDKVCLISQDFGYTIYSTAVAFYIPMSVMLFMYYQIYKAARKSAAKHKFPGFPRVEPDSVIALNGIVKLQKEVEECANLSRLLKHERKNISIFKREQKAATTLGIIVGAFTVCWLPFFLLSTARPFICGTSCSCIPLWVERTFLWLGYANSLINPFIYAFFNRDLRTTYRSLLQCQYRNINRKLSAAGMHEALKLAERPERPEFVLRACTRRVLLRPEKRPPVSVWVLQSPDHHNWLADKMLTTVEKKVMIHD
# Outline: (§1)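 Membranes of CHO-K1 cells stably expressing human 5-HT1A or 5-HT7 receptor. Buffer 50 mM Tris–HCl, 0.1 mM EDTA, 10 mM MgCl2. Each compound screened at final 10 µM and 1 µM. Incubation at 37 °C, 1 h for 5-HT1A and 2 h for 5-HT7. Non-specific binding defined with 10 µM 5-HT (5-HT1A) or 10 µM methiothepine (5-HT7). Output is percent inhibition of specific binding.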
# [5] = target: 5-hydroxytryptamine receptor 7 (Homo sapiens) (UniProt P34969); experiment: Displacement of [3H]-LSD from human 5-HT7 receptor expressed in CHO-K1 cell membranes at 10 uM after 2 hr by micro beta2 scintillation counting analysis; details: 0.1 uM, in the assay text read “at 0.1 uM” for “at 10 uM”; outline: as §1
smiles,measurement,setting,value
COc1ccccc1OCCN1CCC(CNS(=O)(=O)c2cc(Cl)ccc2F)CC1,Ki,[1],1345 nM
same,EC50,[2],148 nM
same,Ratio EC50,[3],0.08
COc1ccccc1OCCN1CCC(CNS(=O)(=O)c2cccc(Cl)c2F)CC1,Ki,[1],678 nM
same,EC50,[2],84.2 nM
same,Ratio EC50,[3],0.17
COc1ccccc1OCCN1CCC(CNS(=O)(=O)c2cccc(Cl)c2)CC1,Ki,[1],439 nM
same,EC50,[2],121 nM
same,Ratio EC50,[3],0.13
COc1ccccc1OCCN1CCC(NS(=O)(=O)c2cncc3ccccc23)CC1,Ki,[1],297 nM
same,EC50,[2],99.7 nM
same,Ratio EC50,[3],6.1
same,inhibition,[4],87%
same,inhibition,[5],41%
COc1ccc(S(=O)(=O)NCC2CCN(CCOc3ccccc3OC)CC2)cc1OC,Ki,[1],644 nM
same,EC50,[2],161 nM
same,Ratio EC50,[3],3.73
same,inhibition,[4],52%
same,inhibition,[5],16%
CC(C)Oc1ccccc1OCCN1CCC(CNS(=O)(=O)c2cccc3cccnc23)CC1,Ki,[1],947 nM
same,EC50,[2],34.1 nM
same,Ratio EC50,[3],3.07
same,inhibition,[4],91%
same,inhibition,[5],51%
COc1ccccc1OCCN1CCC(CNS(=O)(=O)c2cncc3ccccc23)CC1,Ki,[1],695 nM
same,EC50,[2],140 nM
same,Ratio EC50,[3],3.68
same,inhibition,[4],89%
same,inhibition,[5],54%
CC(C)Oc1ccccc1OCCN1CCC(CNS(=O)(=O)c2cccc(Cl)c2F)CC1,Ki,[1],1212 nM
same,EC50,[2],11.1 nM
same,Ratio EC50,[3],3.8
same,inhibition,[4],90%
same,inhibition,[5],45%
COc1ccc(S(=O)(=O)NC2CCN(CCOc3ccccc3OC)CC2)cc1OC,Ki,[1],2140 nM
same,EC50,[2],192 nM
same,Ratio EC50,[3],2.4
